Source: PubChem
The list is not random: actives were taken first. Their share in the collection is about 5.1%.
STAT1 activator = STAT1 signaling activation. hit rate 2.6% among 200,000. activation (% of control), % at 5.5 µM. NIH 3T3 STAT1-luciferase reporter, IFN-gamma, luminescence; 100% = IFN-gamma alone, no compound;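 active = activation above the screen-wide mean activation plus 3 SD, cut at about 130% in these data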
STAT3 inh = STAT3 signaling inhibition. inhibition, % at 5.5 µM. hit rate 0.89% among 190,000. U3A cells, IL-6 STAT3-luciferase reporter, luminescence; host cell line lacks STAT1. AID 862;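 active = inhibition above the mean inhibition across all screened compounds plus 3 SD, cut at about 44% in these data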
APP 5'UTR act = activates APP 5'UTR luciferase reporter; activation, % at 2 µM; hit rate 1% among 190,000; SH-SY5Y APP 5'UTR luciferase reporter, luminescence; zero percent = DMSO vehicle wells;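 active = activation above a set limit, based on mean plus 3 SD of controls, cut at about 140% in these data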
STAT1 inh = inhibitors of IFN-gamma induced STAT1 signaling. NIH 3T3 STAT1-luciferase reporter, luminescence. hit rate 0.35% among 200,000. AID 920. inhibition, % at 5.5 µM;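 active = inhibition above a set limit, the mean inhibition across all tested compounds plus 3 SD, cut at about 34% in these data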
STAT3 activator = STAT3 signaling activation; U3A cells, IL-6 STAT3-luciferase reporter, luminescence; 100% = signal with IL-6 EC80 alone; activation (% of control), % at 5.6 µM; hit rate 0.91% among 190,000; AID 871;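 active = activation above the screen-wide mean of compound activation plus 3 SD, cut at about 130% in these data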
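Test system: Human STAT1-deficient U3A cells with stable STAT3-luciferase reporter | Also added: Interleukin-6, 33 ng/mL | Timing: Compound pre-incubation 1 h before IL-6, then 6 h stimulation at 37 °C | Technique: Luciferase reporter luminescence | Read-out: Percent of IL-6-only median luminescence | Benchmarks: IL-6-only wells as 100% reference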
NF-kB neuron act = compounds increasing NF-kB expression in human neuronal cells. NF-kB reporter expression; hits give high values. fold change at 12.5 µM. hit rate 1.6% among 190,000. AID 1239; in the data active = fold change above about 3.3
Large screens that a line does not name were inactive.

Clc1ccc(/C=N/NC(=Nc2ccccc2)c2ccccn2)c(Cl)c1	APP 5'UTR act 164
CCOC(=O)c1[nH]c2ccc(OC)cc2c1NS(=O)(=O)c1ccc(OC)cc1OC	none
CC12COC3(C(=O)Nc4ccccc4)CC1CCC32C (stereo not given)	none
COc1ccc(NCc2nc3ccccc3n2CCOc2ccc(C)cc2)cc1	none
Cc1[nH]c2ccccc2c1Cc1nnc(SCc2ccccc2)o1	none
O=C(c1cc(-c2cccs2)on1)N1CCN(c2ccc(F)cc2)CC1	NF-kB neuron act 3.42
CCOc1ccccc1NC(=O)Cn1c(=O)n(-c2ccccc2)c(=O)c2oc3ccccc3c21	none
C#CCN1C(=O)S/C(=C/C=C/c2ccc(N(C)C)cc2)C1=O	STAT1 activator 136
Cc1cc(C)n(-c2ccc(C(=O)OCC(=O)Nc3cc(Cl)ccc3[N+](=O)[O-])cc2)n1	STAT3 activator 134.3
O=C(CNC(=O)c1ccccc1)OC1CCCCC1	STAT1 activator 135
Cc1cccc(N=C2NN=C(c3ccccc3F)CS2)c1C	none
COc1ccc2oc(=O)c(-c3csc(Nc4ccc(O)cc4)n3)cc2c1	NF-kB neuron act 3.6
COc1ccc(/C(N)=N/O)cc1O	none
c1ccc(OCc2nc(-c3cccs3)no2)cc1	STAT1 activator 145
Fc1ccc(N/N=C/c2ccncc2)c(F)c1	STAT1 activator 129
Cc1ccc2c(c1)NCC(C(=O)NCc1ccccc1)O2 (stereo not given)	none
COc1ccc(NC(=S)Nc2ccc3snnc3c2)cc1	none
Cc1ccc(NC(=O)CSCc2ccco2)cc1	STAT1 activator 129
O=C(COC(=O)C1(c2ccc(F)cc2)CCCC1)NCc1ccco1	none
CCn1cnc2cc(NC(=O)c3cccs3)ccc21	STAT1 activator 135
O=C(N/N=C/c1ccccc1Cl)c1cccc(F)c1	STAT1 activator 148
Cc1c(N(C(=O)Cc2cccs2)C2(C(=O)NC3CCCC3)CCCCC2)c(=O)n(-c2ccccc2)n1C	NF-kB neuron act 4.1
NC(=O)NNC1=Nc2cccc3cccc1c23	none
N#C/C(=C\c1ccc([N+](=O)[O-])o1)C(=O)Nc1ccc(F)cc1	none
C/C(=N\Nc1nccnc1Cl)c1ccc(F)cc1	STAT1 activator 134
O=S(c1ccc2ccccc2c1)c1cnns1 (stereo not given)	none
COc1cc(OC)c(NS(=O)(=O)c2ccc(Cl)c(C(=O)OC(C)C(=O)N3CCCC3)c2)cc1Cl (stereo not given)	none
CC(C)Oc1ccc(C(=O)Nc2ccc(N3CCCC3)cc2)cc1	none
Cc1sc(NC(=O)c2oc3ccccc3c2C)c(C#N)c1C	none
CCc1nnc(N2C(=O)c3cccc4cccc(c34)C2=O)s1	STAT3 activator 135
O=C(Nc1ccccc1)c1ccc2c(c1)OCCO2	STAT1 activator 146, NF-kB neuron act 5.5
Nc1ccc2nc(-c3ccccc3)sc2c1	STAT3 inh 64, STAT1 inh 42
Cc1ccccc1-c1noc(-c2ccc(O)cc2)n1	STAT1 activator 140, APP 5'UTR act 156, NF-kB neuron act 7.7
CC(C)c1ccc(NC(=O)NN2CCOCC2)cc1	STAT1 activator 146
c1csc(-c2ccnc3ncnn23)c1	none
O=[N+]([O-])c1ccc2c(c1)nc1n2CCN(C2CCCCC2)C1	STAT1 activator 143.6 (no result: NF-kB neuron act)
O=C(NN=C1c2ccccc2-c2ccccc21)c1ccccn1	none
O=[N+]([O-])c1ccc2nc(-c3ccccc3)n(OCc3ccc(Cl)cc3)c2c1	NF-kB neuron act 5.1
CC1=Nc2ccccc2N=C(NC(=O)c2ccccc2)C1c1ccc(Cl)cc1 (stereo not given)	none
Nc1n[nH]c(N)c1N=Nc1ccc2c(c1)OCO2	STAT1 activator 132
COc1cccc(CN=C2Nc3ccccc3CS2)c1	STAT1 activator 147.3, NF-kB neuron act 3.94
O=C(N/N=C/c1ccc[nH]1)c1ccc([N+](=O)[O-])cc1	none
O=C(/C=C/c1ccc(Cl)cc1Cl)N1CCc2ccccc21	STAT1 activator 141
Cc1nc(NC2=NCN(CCCN3CCOCC3)CN2)nc2c(C)cccc12	STAT3 activator 183.4
O=[N+]([O-])c1cc(/C=N/O)ccc1Oc1ccccc1Cl	STAT1 activator 131
COc1ccc(/C=N/N2C(=O)c3ccccc3C2=O)cc1	none
CC(C)Oc1ccccc1C1CC(=O)Nc2cc3c(cc21)OCO3 (stereo not given)	none
Clc1ccc(COn2nnc3ccccc32)c(Cl)c1	STAT1 activator 146, APP 5'UTR act 153
CCCc1ccc(OCc2ccc(C(=O)O)o2)c(OC)c1	NF-kB neuron act 4.2
CCOC(=O)c1[nH]c2ccccc2c1NC(=O)CN(C)C	none
O=C(CSc1ccccn1)Nc1ccc2c(c1)C(=O)c1ccccc1C2=O	none
Nc1nnc(SCC(=O)c2ccc3ccccc3c2)s1	NF-kB neuron act 3.72
CCCC(C)NC(=O)c1ccc(C2SCC(=O)N2Cc2ccco2)cc1 (stereo not given)	none
O=C(Nc1nccs1)C(=O)c1c[nH]c2ccccc12	STAT1 activator 132.9, STAT3 activator 136.3
CCOC(=O)CSc1nc2cc(OCC)ccc2cc1C#N	APP 5'UTR act 168
Cc1occc1C(=O)Nc1cccc([N+](=O)[O-])c1	none
C[C@H](NC(N)=O)C(=O)Nc1ccc(OCc2ccccc2)cc1	STAT1 activator 131.6
Cc1cc(C)n(-c2cc(C(=O)O)cc(C(=O)O)c2)n1	none
O=C(c1cccn2c(=O)c3cc(Br)ccc3nc12)N1CCN(c2ccccn2)CC1	none
COc1ccc(-c2cn3cccc(C)c3n2)cc1F	STAT1 activator 145, NF-kB neuron act 6.1
CCOc1ccccc1NC(=S)N1CCC(NC(=O)C(C)(C)C)CC1	none
Cc1ccc(NC(=O)c2cncc(Br)c2)cc1S(=O)(=O)N(C)C	STAT1 activator 136
Cc1c(/C(O)=C2/C(=O)C(=O)N(CCN3CCOCC3)C2c2ccccn2)cnn1-c1ccccc1 (stereo not given)	STAT3 inh 88, STAT1 inh 90
O=c1c(-c2nc3ccccc3s2)cccn1Cc1ccc(Cl)c(Cl)c1	NF-kB neuron act 3.5
COCC(=O)NNC(=O)c1ccccc1OC	STAT3 activator 135
O=C(N/N=C/c1ccc(Br)s1)Nc1ccccc1	STAT1 activator 130
CCOc1ccc(NC(=O)/C=C/c2ccccc2)c([N+](=O)[O-])c1	STAT1 activator 131.3
COc1ccc(N(C(=O)c2ccco2)C(C(=O)NC2CCCCC2)c2cccs2)cc1OC (stereo not given)	none
Cc1ccc(Cl)cc1NC(=O)Nc1cccs1	none
CS(=O)(=O)c1ccc2nc(NC(=O)c3cc(-c4ccccc4)nn3-c3ccccc3)sc2c1	none
CCCn1c(NC(=O)c2ccc(F)cc2)nc2ccccc21	none
O=C(O)c1sc2cc(C(F)(F)F)cnc2c1-c1cccs1	none
CSc1nc(-c2ccccc2)nc(SC)c1C(C)=O	none
CCc1nc2ccccc2c2nc3ccccc3n12	none
